One data set deals with P-gp (ABCB1) (Homo sapiens, UniProt P08183). In words: Substrate activity at p-gp in human Caco2 cells assessed as ratio of apparent permeability across basolateral to apical over apical to basolateral side at 100 uM after 120 mins by UV-Vis spectroscopy. The class given is ADME, cell-based. The settings on record: Caco-2. The procedure, abridged:
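Caco-2 monolayers cultured 21 days, with TEER checked before and after the experiment. Compounds at 100 μM in HBSS pH 7.4, applied apical or basolateral, 120 min at 37 °C after 30 min buffer preincubation. Acceptor concentration measured by UV–vis. Papp = [VA/(area×time)]×([drug]acceptor/[drug]initial), area 0.11 cm², 7200 s. Two independent experiments.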

For data set [1], the target named is Multidrug resistance-associated protein 1 (Homo sapiens, UniProt P33527). Nature of the data set: Inhibition of MRP1 (unknown origin) expressed in MDCK cells assessed as decrease in calcein-AM transport at 10^-4 M after 30 mins by fluorescence assay. It counts as cell-based. The settings on record: 0.5 h, 100 µM. The procedure, abridged:
(§1)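 MDCK-MDR1 or MDCK-MRP1 cells (50,000/well) grown to confluence overnight. Compounds in medium preincubated 30 min at 37 °C, then calcein-AM (2.5 μM final, in PBS) added for 30 min. Three ice-cold PBS washes; fluorescence read at ex 485/em 535 nm. Increase over untreated basal fluorescence fitted against log[dose] for EC50. Mean of three independent experiments, duplicate samples.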

The target of data set [2] is T1, ATP-dependent translocase ABCB1 (Homo sapiens, UniProt P08183). In words: Inhibition of MDR1 (unknown origin) expressed in MDCK cells assessed as decrease in calcein-AM transport after 30 mins by fluorescence assay. It counts as cell-based. The procedure, abridged: as §1
T1 sequence (P08183 whole entry): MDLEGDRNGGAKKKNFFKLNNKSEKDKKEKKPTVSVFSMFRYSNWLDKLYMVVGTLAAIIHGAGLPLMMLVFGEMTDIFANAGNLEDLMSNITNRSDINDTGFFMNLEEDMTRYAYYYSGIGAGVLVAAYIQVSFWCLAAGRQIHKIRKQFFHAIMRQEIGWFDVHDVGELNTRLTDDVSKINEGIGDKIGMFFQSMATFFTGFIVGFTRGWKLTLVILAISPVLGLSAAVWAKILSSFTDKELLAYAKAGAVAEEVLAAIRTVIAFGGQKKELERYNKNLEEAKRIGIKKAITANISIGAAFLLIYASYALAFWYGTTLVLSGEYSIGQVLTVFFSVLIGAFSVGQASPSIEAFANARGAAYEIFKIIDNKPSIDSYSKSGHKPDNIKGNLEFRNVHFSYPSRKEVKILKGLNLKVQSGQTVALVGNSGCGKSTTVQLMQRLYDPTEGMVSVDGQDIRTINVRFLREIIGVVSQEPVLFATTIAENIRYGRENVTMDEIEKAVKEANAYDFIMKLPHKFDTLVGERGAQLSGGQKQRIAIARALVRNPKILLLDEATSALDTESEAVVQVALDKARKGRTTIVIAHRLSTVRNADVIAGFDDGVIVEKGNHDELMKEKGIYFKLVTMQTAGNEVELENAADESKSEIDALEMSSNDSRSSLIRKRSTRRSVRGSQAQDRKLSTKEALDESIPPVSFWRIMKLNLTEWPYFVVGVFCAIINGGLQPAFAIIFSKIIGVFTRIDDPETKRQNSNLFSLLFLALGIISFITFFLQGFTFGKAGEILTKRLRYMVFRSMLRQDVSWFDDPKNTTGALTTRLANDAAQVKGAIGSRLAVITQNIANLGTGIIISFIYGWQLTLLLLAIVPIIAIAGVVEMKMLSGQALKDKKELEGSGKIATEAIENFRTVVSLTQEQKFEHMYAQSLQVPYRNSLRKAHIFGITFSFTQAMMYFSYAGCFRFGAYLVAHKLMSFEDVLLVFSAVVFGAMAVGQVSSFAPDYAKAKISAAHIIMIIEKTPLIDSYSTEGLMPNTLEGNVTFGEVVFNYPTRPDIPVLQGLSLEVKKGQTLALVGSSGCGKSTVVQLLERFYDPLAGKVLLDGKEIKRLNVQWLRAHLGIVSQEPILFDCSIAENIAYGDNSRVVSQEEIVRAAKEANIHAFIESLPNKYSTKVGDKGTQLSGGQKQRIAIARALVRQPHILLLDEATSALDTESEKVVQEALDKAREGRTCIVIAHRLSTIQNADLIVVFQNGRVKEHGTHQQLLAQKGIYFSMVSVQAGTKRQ
For data set [3], the target named is T1, ATP-dependent translocase ABCB1. In words: Activation of MDR1 (unknown origin) ATPase activity expressed in MDCK cells assessed as decrease in ATP level after 2 hrs by ATPlite assay. It counts as cell-based. The procedure, abridged: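 MDCK-MDR1 cells seeded at 2x10⁴/well, grown overnight at 37 °C, 5% CO₂, then exposed to test compounds in complete medium at varying concentrations for 2 h. Cells lysed, luciferase substrate added, 10 min dark adaptation, luminescence read as cellular ATP level. Mean of three independent experiments, duplicate samples.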

In data set [4] the test system is MDCK. Nature of the data set: Cytotoxicity against MDCK cells expressing MDR1 assessed as inhibition of cell proliferation at 1 uM after 24 hrs by MTT assay. The class given is ADME, cell-based, Canis lupus familiaris. Particulars: dog; call rule not given here. In a few lines: (§2)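 MTT growth assay. 30000 cells/well seeded on day 1; drugs added on day 2 over 0.1–100 μM, with solvent (ethanol, DMSO) controls. After 24 or 48 h, MTT 0.5 mg/mL for 3 h at 37 °C. Formazan dissolved in DMSO, absorbance read at 570 and 630 nm.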
On the technique in general: Formazan colour is commonly taken as a measure of viable cells.

A further data set deals with MCF7. In words: Cytotoxicity against human MCF7 cells assessed as inhibition of cell proliferation at 0.1 uM after 24 hrs by MTT assay. The class given is cell-based. Particulars: mcf7, 24 h. The procedure, abridged:
as §2

In data set [5] the test system is MDCK. Nature of the data set: Cytotoxicity against MDCK cells expressing MDR1 assessed as inhibition of cell proliferation at 0.1 uM after 48 hrs by MTT assay. Particulars: dog. It counts as ADME, cell-based, Canis lupus familiaris. In a few lines:
as §2

Data set [6] has as its target T2, Broad substrate specificity ATP-binding cassette transporter ABCG2 (Homo sapiens, UniProt Q9UNQ0).
T2 sequence (Q9UNQ0 whole entry): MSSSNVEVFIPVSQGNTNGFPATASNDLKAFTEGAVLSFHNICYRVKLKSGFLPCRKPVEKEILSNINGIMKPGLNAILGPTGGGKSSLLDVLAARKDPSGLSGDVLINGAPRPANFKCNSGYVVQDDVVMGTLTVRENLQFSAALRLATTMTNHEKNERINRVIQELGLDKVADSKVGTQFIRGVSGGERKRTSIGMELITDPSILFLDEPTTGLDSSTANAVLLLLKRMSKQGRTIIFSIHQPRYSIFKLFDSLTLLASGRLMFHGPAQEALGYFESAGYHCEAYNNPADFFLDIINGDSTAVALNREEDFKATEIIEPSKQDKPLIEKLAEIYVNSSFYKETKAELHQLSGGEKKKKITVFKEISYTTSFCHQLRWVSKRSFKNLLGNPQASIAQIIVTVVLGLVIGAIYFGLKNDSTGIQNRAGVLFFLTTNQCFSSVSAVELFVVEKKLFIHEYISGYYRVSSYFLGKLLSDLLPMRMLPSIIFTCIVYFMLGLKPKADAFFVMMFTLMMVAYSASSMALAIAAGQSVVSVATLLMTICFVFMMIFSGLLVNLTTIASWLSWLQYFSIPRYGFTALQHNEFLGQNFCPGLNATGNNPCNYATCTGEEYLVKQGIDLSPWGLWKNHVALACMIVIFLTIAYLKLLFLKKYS
Nature of the data set: Inhibition of BCRP (unknown origin).

Bounds are passed on as bounds.

P-gp (ABCB1), sequence (P08183 whole entry): as the sequence (P08183 whole entry) above
Multidrug resistance-associated protein 1, sequence (P33527 whole entry): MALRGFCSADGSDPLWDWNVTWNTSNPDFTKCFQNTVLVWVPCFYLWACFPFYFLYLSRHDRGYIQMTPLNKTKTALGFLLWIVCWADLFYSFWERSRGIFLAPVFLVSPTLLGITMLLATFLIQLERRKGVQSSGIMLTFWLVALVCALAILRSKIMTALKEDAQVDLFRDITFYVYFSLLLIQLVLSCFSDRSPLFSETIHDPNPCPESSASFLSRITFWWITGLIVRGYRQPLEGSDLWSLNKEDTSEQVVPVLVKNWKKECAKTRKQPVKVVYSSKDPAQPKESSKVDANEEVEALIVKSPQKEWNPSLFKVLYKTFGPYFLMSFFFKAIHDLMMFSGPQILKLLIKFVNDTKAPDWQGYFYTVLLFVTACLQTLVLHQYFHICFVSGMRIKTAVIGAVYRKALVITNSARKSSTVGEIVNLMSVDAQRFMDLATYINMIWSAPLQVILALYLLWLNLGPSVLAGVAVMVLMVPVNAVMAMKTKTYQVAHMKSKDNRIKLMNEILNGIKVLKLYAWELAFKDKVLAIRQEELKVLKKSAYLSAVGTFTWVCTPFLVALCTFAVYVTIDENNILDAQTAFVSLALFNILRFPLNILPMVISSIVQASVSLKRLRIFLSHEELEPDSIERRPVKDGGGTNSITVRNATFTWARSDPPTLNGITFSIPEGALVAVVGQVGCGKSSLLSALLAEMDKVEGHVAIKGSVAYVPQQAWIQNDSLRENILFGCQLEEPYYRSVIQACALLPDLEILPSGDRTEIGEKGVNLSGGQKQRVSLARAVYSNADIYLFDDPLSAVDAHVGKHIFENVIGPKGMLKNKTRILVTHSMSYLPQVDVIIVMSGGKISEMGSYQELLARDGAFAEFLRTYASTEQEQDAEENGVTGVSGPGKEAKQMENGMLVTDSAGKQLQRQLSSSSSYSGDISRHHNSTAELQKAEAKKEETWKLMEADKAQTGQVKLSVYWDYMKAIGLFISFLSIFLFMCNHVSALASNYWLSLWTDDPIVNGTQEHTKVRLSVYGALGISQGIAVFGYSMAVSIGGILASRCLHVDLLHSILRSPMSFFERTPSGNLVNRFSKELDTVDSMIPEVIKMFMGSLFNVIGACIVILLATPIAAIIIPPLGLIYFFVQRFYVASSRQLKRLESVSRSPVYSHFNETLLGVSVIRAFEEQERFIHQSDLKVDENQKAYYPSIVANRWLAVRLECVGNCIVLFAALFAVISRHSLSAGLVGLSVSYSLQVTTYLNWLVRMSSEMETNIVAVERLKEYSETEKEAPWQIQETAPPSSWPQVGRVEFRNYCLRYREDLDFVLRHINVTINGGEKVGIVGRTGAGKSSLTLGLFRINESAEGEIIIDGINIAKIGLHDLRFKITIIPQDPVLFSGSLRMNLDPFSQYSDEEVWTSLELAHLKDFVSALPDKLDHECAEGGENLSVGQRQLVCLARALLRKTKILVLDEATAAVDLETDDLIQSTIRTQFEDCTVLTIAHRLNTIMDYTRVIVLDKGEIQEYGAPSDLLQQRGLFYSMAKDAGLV

In the case of `COc1cc2c(cc1OC)CN(Cc1ccc(-c3ccc(OCCCCOc4nonc4OC)cc3)cc1)CC2`, at P-gp (ABCB1), the efflux ratio at 2 h, 100 µM amounted to 3. For the same compound, in data set [1], the “inhibition (INH)” value is listed as “Not Active”. The EC50 in data set [2] was 290 nM. Also, the Activity result in data set [3] is reported as “Not Active”.

As to `COc1cc2c(cc1OC)CN(Cc1ccc(-c3ccc(OCCCOc4nonc4C#N)cc3)cc1)CC2`, the efflux ratio at 2 h, 100 µM on P-gp (ABCB1) came to 4.9. Moreover, the “inhibition (INH)” value in data set [1] was “Not Active”. Moreover, the concentration giving a half-maximal response (EC50) in data set [2] is 1050 nM. Further, the Activity result in data set [3] is listed as “Not Active”.

As for `COc1cc2c(cc1OC)CN(Cc1ccc(-c3ccc(OCCCOc4nonc4Sc4ccccc4)cc3)cc1)CC2`, the efflux ratio at 2 h, 100 µM on P-gp (ABCB1) was 4.7. Besides, the “inhibition (INH)” value in data set [1] is given as “Not Active”. The EC50 in data set [2] is 1170 nM. In data set [3], the Activity result is “Not Active”.

Turning to `COc1cc2c(cc1OC)CN(Cc1ccc(-c3ccc(OCCOc4nonc4[S+]([O-])c4ccccc4)cc3)cc1)CC2` (configuration not stated), the Activity result with MDCK [4] was “Non-Toxic”; with MCF7 it was “Toxic”; with MDCK [5] it was “Toxic”; in data set [3], “Not Active”. Further, on P-gp (ABCB1), the efflux ratio at 2 h, 100 µM was found to be 4.6. Moreover, the “inhibition (INH)” value in data set [1] is reported as “Not Active”. The EC50 in data set [2] was 0.9 nM; in data set [6], over 100000 nM.

Regarding `COc1cc2c(cc1OC)CN(Cc1ccc(-c3ccc(OCCCOc4nonc4-c4ccccc4)cc3)cc1)CC2`, the efflux ratio at 2 h, 100 µM on P-gp (ABCB1) worked out at 20. Also, in data set [1], the “inhibition (INH)” value is reported as “Not Active”. The concentration for a half-maximal effect (EC50) in data set [2] is 3300 nM. In addition, the Activity entry in data set [3] was “Not Active”.

Regarding `COc1cc2c(cc1OC)CN(Cc1ccc(-c3ccc(OCCOc4nonc4OC)cc3)cc1)CC2`, the Activity result is listed as “Non-Toxic” in the data set on MDCK [4], “Toxic” in the data set on MCF7, “Toxic” in the data set with MDCK [5] and “Active” in data set [3]. In addition, the efflux ratio at 2 h, 100 µM on P-gp (ABCB1) stood at 3.2. In addition, in data set [1], the “inhibition (INH)” value was “Not Active”. Further, the results for the EC50 in data set [2] and in data set [6] were 0.6 nM and over 100000 nM, respectively.

Turning to `COc1cc2c(cc1OC)CN(Cc1ccc(-c3ccc(OCCCOc4nonc4Oc4ccccc4)cc3)cc1)CC2`, the efflux ratio at 2 h, 100 µM at P-gp (ABCB1) came to 3.8. In addition, in data set [1], the “inhibition (INH)” value is recorded as “Not Active”. The EC50 in data set [2] is 1180 nM. For the same compound, the Activity result in data set [3] is reported as “Not Active”.

Turning to `COc1cc2c(cc1OC)CN(Cc1ccc(-c3ccc(OCCOc4nonc4C#N)cc3)cc1)CC2`, on P-gp (ABCB1), the efflux ratio at 2 h, 100 µM was 4.7. The “inhibition (INH)” value in data set [1] is given as “Not Active”. Further, the EC50 in data set [2] was 1200 nM. For the same compound, the Activity result in data set [3] is reported as “Not Active”.

Take `COc1cc2c(cc1OC)CN(Cc1ccc(-c3ccc(OCCCOc4nonc4[S+]([O-])c4ccccc4)cc3)cc1)CC2` (configuration not stated): the Activity result with MDCK [4] is “Non-Toxic”; in the data set on MCF7, “Toxic”; with MDCK [5], “Toxic”; in data set [3], “Not Active”. Also, at P-gp (ABCB1), the efflux ratio at 2 h, 100 µM was 2.6. Moreover, in data set [1], the “inhibition (INH)” value is on record as “Not Active”. In addition, the EC50 in data set [2] is 1.3 nM; in data set [6], over 100000 nM.

For `COc1cc2c(cc1OC)CN(Cc1ccc(-c3ccc(OCCCOc4nonc4C)cc3)cc1)CC2`, the efflux ratio at 2 h, 100 µM at P-gp (ABCB1) came to 4. Moreover, the “inhibition (INH)” value in data set [1] is listed as “Not Active”. Moreover, the EC50 in data set [2] is 350 nM. The Activity entry in data set [3] is reported as “Not Active”.

On to `COc1cc2c(cc1OC)CN(Cc1ccc(-c3ccc(OCCCOc4nonc4S(=O)(=O)c4ccccc4)cc3)cc1)CC2`, for which the efflux ratio at 2 h, 100 µM at P-gp (ABCB1) was 2.5. For the same compound, the “inhibition (INH)” value in data set [1] is on record as “Not Active”. In addition, in data set [2], the EC50 is 380 nM. For the same compound, the Activity result in data set [3] was “Not Active”.

For `COc1cc2c(cc1OC)CN(Cc1ccc(-c3ccc(OCCCOc4nonc4OCc4ccccc4)cc3)cc1)CC2`, the Activity entry was “Non-Toxic” in the data set with MDCK [4], “Toxic” with MCF7, “Toxic” in the data set with MDCK [5] and “Not Active” in data set [3]. At P-gp (ABCB1), the efflux ratio at 2 h, 100 µM is 3. Further, the “inhibition (INH)” value in data set [1] is “Not Active”. Moreover, the concentration for a half-maximal effect (EC50) in data set [2] was 0.97 nM; in data set [6], over 100000 nM.

On to `COc1cc2c(cc1OC)CN(Cc1ccc(-c3ccc(OCCCOc4nonc4OC)cc3)cc1)CC2`, for which the efflux ratio at 2 h, 100 µM on P-gp (ABCB1) is 3.2. Besides, the “inhibition (INH)” value in data set [1] was “Not Active”. Further, the EC50 in data set [2] is 54 nM. In data set [3], the Activity result was “Not Active”.

For the compound `COc1cc2c(cc1OC)CN(Cc1ccc(-c3ccc(OCCOc4nonc4OCc4ccccc4)cc3)cc1)CC2`, the efflux ratio at 2 h, 100 µM on P-gp (ABCB1) worked out at 4.9. Further, the “inhibition (INH)” value in data set [1] is given as “Not Active”. For the same compound, the concentration for a half-maximal effect (EC50) in data set [2] was 290 nM. Further, in data set [3], the Activity result is “Not Active”.

What is called efflux ratio is a quotient of directional permeabilities that is used to spot active efflux. Usually EC50 stands for the concentration at which the effect is half-maximal.

The record behind these values is ChEMBL document CHEMBL4425124, “Structure-Activity Relationship Studies on Tetrahydroisoquinoline Derivatives: [4'-(6,7-Dimethoxy-3,4-dihydro-1H-isoquinolin-2-ylmethyl)biphenyl-4-ol] (MC70) Conjugated through Flexible Alkyl Chains with Furazan Moieties Gives Rise to Potent and Selective Ligands of P-glycoprotein” (J Med Chem, 2016).
